Converted amounts (≈) assume the structure as drawn.
Legend:
P. falciparum (D6) = assay: in vitro antimalarial activity, plasmodial LDH; type: cell-based, Plasmodium falciparum; conditions: Plasmodium falciparum, D6, 72 h, read-out: P. falciparum (D6) IC50
P. falciparum (W2) = assay: in vitro antimalarial activity, plasmodial LDH; type: cell-based, Plasmodium falciparum; conditions: Plasmodium falciparum, W2, 72 h, read-out: P. falciparum (W2) IC50, CQ-resistant W2 strain, 72 h
Outline: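 P. falciparum-infected erythrocytes (2% parasitemia, 2% hematocrit) in RPMI 1640 with 10% human serum and 60 μg/mL amikacin. Exposed to test compound dilutions for 72 h at 37 °C under 90% N2/5% O2/5% CO2. LDH measured with Malstat reagent (30 min, room temperature), then NBT/PES for 1 h in the dark, stopped with 5% acetic acid, read at 650 nm. IC50 from dose-response curves.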

[1] = system: SK-MEL, KB, BT-549, SK-OV-3, VERO and LLC-PK1 cells; assay: cytotoxicity, neutral red uptake assay; type: cell-based, mammalian; conditions: highest test concentration 4760 ng/mL
Outline: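 Cells seeded at 25 000/well and allowed 24 h to reach confluence. Test compound was then added and incubated 48 h. Viable cells were counted by a modified neutral red uptake method. The panel was four human cancer lines and two noncancerous mammalian kidney lines. Doxorubicin served as positive control and DMSO as negative control.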

[2] = system: L. donovani promastigotes; assay: in vitro antileishmanial activity, alamarBlue assay; type: cell-based, Leishmania donovani; conditions: Leishmania donovani, 48 h; for IC50: read-out: L. donovani IC50, promastigotes, 48 h; for IC90: read-out: L. donovani IC90, promastigotes, 48 h
C. albicans ATCC90028 = assay: in vitro antifungal activity; type: cell-based, Candida albicans; conditions: Candida albicans; for IC50: ATCC90028, read-out: C. albicans IC50; for MFC: ATCC90028, read-out: C. albicans MFC; for MIC: ATCC90028, read-out: C. albicans MIC
Outline: (§1)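 Modified NCCLS broth method in Sabouraud dextrose. Inoculum set by OD630 to 1.5 × 10^3 CFU/mL. Test compound serially diluted in 20% DMSO/saline, duplicate wells, up to 20 μg/mL. Incubated 70–74 h at 35 °C; 530 nm read before and after. IC50 is 50% growth inhibition; MIC is no detectable growth. MFC from clear wells subcultured on agar. Amphotericin B control.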

C. neoformans ATCC90113 = assay: in vitro antifungal activity; type: cell-based, Cryptococcus neoformans; conditions: Cryptococcus neoformans; for IC50: ATCC90113, read-out: C. neoformans IC50; for MFC: ATCC90113, read-out: C. neoformans MFC; for MIC: ATCC90113, read-out: C. neoformans MIC
Outline: as §1

A. fumigatus ATCC 90906 = assay: in vitro antifungal activity; type: cell-based, Aspergillus fumigatus; conditions: Aspergillus fumigatus; for IC50: ATCC90906, read-out: A. fumigatus IC50; for MFC: ATCC90906, read-out: A. fumigatus MFC; for MIC: ATCC90906, read-out: A. fumigatus MIC
Outline: as §1

SA (ATCC29213) = assay: in vitro antibacterial activity; type: cell-based; conditions: Staphylococcus aureus; for IC50: ATCC29213, read-out: IC50 (concentration that affords 50% growth inhibition), SA; for MBC: ATCC29213, read-out: MBC (minimum bactericidal concentration), SA; for MIC: ATCC29213, read-out: MIC, SA
Outline: (§2)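 Test compound serially diluted in 20% DMSO/saline and plated in duplicate, up to 20 μg/mL. Inoculum in cation-adjusted Mueller–Hinton broth, pH 7.3, set by OD630 to 5 × 10^5 CFU/mL. Incubated 16–20 h at 35 °C; 530 nm read before and after. IC50 is 50% growth inhibition; MIC is no detectable growth. MBC from clear wells subcultured on agar. Ciprofloxacin control.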

MRSA (ATCC33591) = assay: in vitro antibacterial activity; type: cell-based, methicillin-resistant Staphylococcus aureus; conditions: Staphylococcus aureus, ATCC33591|MRSA, read-out: MIC, MRSA
Outline: as §2

[3] = system: M. intracellulare (ATCC23068); assay: in vitro antibacterial activity, modified alamarBlue procedure; type: cell-based, Mycobacterium intracellulare; conditions: Mycobacterium intracellulare; for IC50: ATCC23068, read-out: IC50 (concentration that affords 50% growth inhibition), M. intracellulare; for MBC: ATCC23068, read-out: MBC (minimum bactericidal concentration), M. intracellulare; for MIC: ATCC23068, read-out: MIC, M. intracellulare
Outline: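 Modified alamarBlue microplate method. Test compound serially diluted in 20% DMSO/saline, duplicate wells, up to 20 μg/mL. Inoculum 2.0 × 10^6 CFU/mL in Middlebrook 7H9 with OADC, pH 7.3, containing 5% alamarBlue. Incubated 70–74 h at 37 °C, 10% CO2; fluorescence 544ex/590em read before and after. MIC: no blue-to-pink change. MBC by subculturing blue wells on agar. Ciprofloxacin control.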

Row | SMILES | IC50 (P. falciparum (D6)) | IC50 (P. falciparum (W2)) | cytotoxicity CTX [1] | IC50 [2] | IC90 [2] | IC50 (C. albicans ATCC90028) | MFC (C. albicans ATCC90028) | MIC (C. albicans ATCC90028) | IC50 (C. neoformans ATCC90113) | MFC (C. neoformans ATCC90113) | MIC (C. neoformans ATCC90113) | IC50 (A. fumigatus ATCC 90906) | MFC (A. fumigatus ATCC 90906) | MIC (A. fumigatus ATCC 90906) | IC50 (SA (ATCC29213)) | MBC (SA (ATCC29213)) | MIC (SA (ATCC29213)) | MIC (MRSA (ATCC33591)) | IC50 [3] | MBC [3] | further results
1 | CCCCCCCOc1c(OC)cc(NC(C)CCCNC(=O)C(N)Cc2ccccc2)c2nc(C(C)(C)C)ccc12 (stereo not drawn) [compound 112, 2-Amino-N-(4-(2-tert-butyl-5-(heptyloxy)-6-methoxyquinolin-8-ylamino)pentyl)-3-phenylpropanamide] | 3.2 mg/L (≈ 5.55 µM) | 2.2 mg/L (≈ 3.81 µM) | NC (NC, not cytotoxic up to 4760 ng/mL (4.76 μg/mL)) | 20 mg/L (≈ 34.7 µM) | 36 mg/L (≈ 62.4 µM) | > 20 mg/L | > 20 mg/L | > 20 mg/L | 4.56 mg/L (≈ 7.91 µM) | 5 mg/L (≈ 8.67 µM) | 5 mg/L (≈ 8.67 µM) | > 20 mg/L | > 20 mg/L | > 20 mg/L | 4.06 mg/L (≈ 7.04 µM) | 10 mg/L (≈ 17.3 µM) | 10 mg/L (≈ 17.3 µM) | 10 mg/L (≈ 17.3 µM) | > 20 mg/L | > 20 mg/L | MIC [3]: > 20 mg/L
2 | CCCCCCCOc1c(OC)cc(NC(C)CCCNC(=O)C(N)C(C)CC)c2nc(C(C)(C)C)ccc12 (stereo not drawn) [compound 114, 2-Amino-N-(4-(2-tert-butyl-5-(heptyloxy)-6-methoxyquinolin-8-ylamino)pentyl)-3-methylpentanamide] | 4.5 mg/L (≈ 8.29 µM) | 2.9 mg/L (≈ 5.34 µM) | NC (NC, not cytotoxic up to 4760 ng/mL (4.76 μg/mL)) | 3.8 mg/L (≈ 7 µM) | 7 mg/L (≈ 12.9 µM) | 14.2 mg/L (≈ 26.2 µM) | > 20 mg/L | > 20 mg/L | 1.07 mg/L (≈ 1.97 µM) | 2.5 mg/L (≈ 4.61 µM) | 2.5 mg/L (≈ 4.61 µM) | > 20 mg/L | > 20 mg/L | > 20 mg/L | 2.19 mg/L (≈ 4.03 µM) | 5 mg/L (≈ 9.21 µM) | 5 mg/L (≈ 9.21 µM) | 5 mg/L (≈ 9.21 µM) | 5.63 mg/L (≈ 10.4 µM) | 20 mg/L (≈ 36.8 µM) | MIC [3]: 10 mg/L (≈ 18.4 µM)
3 | CCCCCCCOc1c(OC)cc(NC(C)CCCNC(=O)C(N)Cc2cc3ccccc3[nH]2)c2nc(C(C)(C)C)ccc12 (stereo not drawn) [compound 115, 2-Amino-N-(4-(2-tert-butyl-5-(heptyloxy)-6-methoxyquinolin-8-ylamino)pentyl)-3-(1H-indol-2-yl)propanamide] | 3.3 mg/L (≈ 5.36 µM) | 2.8 mg/L (≈ 4.55 µM) | NC (NC, not cytotoxic up to 4760 ng/mL (4.76 μg/mL)) | 19 mg/L (≈ 30.9 µM) | 32 mg/L (≈ 52 µM) | > 20 mg/L | > 20 mg/L | > 20 mg/L | 1.36 mg/L (≈ 2.21 µM) | 2.5 mg/L (≈ 4.06 µM) | 2.5 mg/L (≈ 4.06 µM) | > 20 mg/L | > 20 mg/L | > 20 mg/L | 4.56 mg/L (≈ 7.4 µM) | 10 mg/L (≈ 16.2 µM) | 10 mg/L (≈ 16.2 µM) | 5 mg/L (≈ 8.12 µM) | 8.74 mg/L (≈ 14.2 µM) | 20 mg/L (≈ 32.5 µM) | MIC [3]: 10 mg/L (≈ 16.2 µM)
4 | CCCCCCCOc1c(OC)cc(NC(C)CCCNC(=O)C(N)CCSC)c2nc(C(C)(C)C)ccc12 (stereo not drawn) [compound 116, 2-Amino-N-(4-(2-tert-butyl-5-(heptyloxy)-6-methoxyquinolin-8-ylamino)pentyl)-4-(methylthio)butanamide] | 4.76 mg/L (≈ 8.49 µM) | 3.2 mg/L (≈ 5.71 µM) | NC (NC, not cytotoxic up to 4760 ng/mL (4.76 μg/mL)) | 4.1 mg/L (≈ 7.31 µM) | 12 mg/L (≈ 21.4 µM) | > 20 mg/L | > 20 mg/L | > 20 mg/L | 1.29 mg/L (≈ 2.3 µM) | 10 mg/L (≈ 17.8 µM) | 10 mg/L (≈ 17.8 µM) | > 20 mg/L | > 20 mg/L | > 20 mg/L | 4.07 mg/L (≈ 7.26 µM) | 10 mg/L (≈ 17.8 µM) | 10 mg/L (≈ 17.8 µM) | 5 mg/L (≈ 8.92 µM) | > 20 mg/L | > 20 mg/L | MIC [3]: > 20 mg/L
5 | CCCCCCCCOc1c(OC)cc(NC(C)CCCNC(=O)C(N)C(C)CC)c2nc(C(C)(C)C)ccc12 (stereo not drawn) [compound 119, 2-Amino-N-(4-(2-tert-butyl-6-methoxy-5-(octyloxy)quinolin-8-ylamino)pentyl)-3-methylpentanamide] | > 4.76 mg/L | > 4.76 mg/L | NC (NC, not cytotoxic up to 4760 ng/mL (4.76 μg/mL)) | 6.04 mg/L (≈ 10.8 µM) | 26.9 mg/L (≈ 48.4 µM) | > 20 mg/L | > 20 mg/L | > 20 mg/L | 2.87 mg/L (≈ 5.15 µM) | 10 mg/L (≈ 18 µM) | 10 mg/L (≈ 18 µM) | > 20 mg/L | > 20 mg/L | > 20 mg/L | 5.03 mg/L (≈ 9.03 µM) | > 20 mg/L | > 20 mg/L | > 20 mg/L | > 20 mg/L | > 20 mg/L | MIC [3]: > 20 mg/L
6 | CCCCCCCCOc1c(OC)cc(NC(C)CCCNC(=O)C(N)CCSC)c2nc(C(C)(C)C)ccc12 (stereo not drawn) [compound 120, 2-Amino-N-(4-(2-tert-butyl-6-methoxy-5-(octyloxy)quinolin-8-ylamino)pentyl)-4-(methylthio)butanamide] | 0.16 mg/L (≈ 0.278 µM) | 0.15 mg/L (≈ 0.261 µM) | NC (NC, not cytotoxic up to 4760 ng/mL (4.76 μg/mL)) | 6.99 mg/L (≈ 12.2 µM) | 26.4 mg/L (≈ 46 µM) | > 20 mg/L | > 20 mg/L | > 20 mg/L | 2.74 mg/L (≈ 4.77 µM) | 5 mg/L (≈ 8.7 µM) | 5 mg/L (≈ 8.7 µM) | > 20 mg/L | > 20 mg/L | > 20 mg/L | 11.7 mg/L (≈ 20.3 µM) | > 20 mg/L | 20 mg/L (≈ 34.8 µM) | 20 mg/L (≈ 34.8 µM) | 20 mg/L (≈ 34.8 µM) | > 20 mg/L | MIC [3]: > 20 mg/L
7 | CCCCCCCCOc1c(OC)cc(NC(C)CCCNC(=O)C(N)Cc2cc3ccccc3[nH]2)c2nc(C(C)(C)C)ccc12 (stereo not drawn) [compound 122, 2-Amino-N-(4-(2-tert-butyl-6-methoxy-5-(octyloxy)quinolin-8-ylamino)pentyl)-3-(1H-indol-2-yl)propanamide] | > 4.76 mg/L | > 4.76 mg/L | NC (NC, not cytotoxic up to 4760 ng/mL (4.76 μg/mL)) | 9.32 mg/L (≈ 14.8 µM) | 25.7 mg/L (≈ 40.8 µM) | > 20 mg/L | > 20 mg/L | > 20 mg/L | 6.8 mg/L (≈ 10.8 µM) | > 20 mg/L | 20 mg/L (≈ 31.8 µM) | > 20 mg/L | > 20 mg/L | > 20 mg/L | 12 mg/L (≈ 19 µM) | > 20 mg/L | 20 mg/L (≈ 31.8 µM) | 20 mg/L (≈ 31.8 µM) | > 20 mg/L | > 20 mg/L | MIC [3]: > 20 mg/L
8 | CCCCCCCCOc1c(OC)cc(NC(C)CCCNC(=O)C2CCCN2)c2nc(C(C)(C)C)ccc12 (stereo not drawn) [compound 123, N-(4-(2-tert-Butyl-6-methoxy-5-(octyloxy)quinolin-8-ylamino)pentyl)pyrrolidine-2-carboxamide] | > 4.76 mg/L | > 4.76 mg/L | NC (NC, not cytotoxic up to 4760 ng/mL (4.76 μg/mL)) | 12.4 mg/L (≈ 22.9 µM) | 38.4 mg/L (≈ 71 µM) | > 20 mg/L | > 20 mg/L | > 20 mg/L | 2.89 mg/L (≈ 5.34 µM) | 5 mg/L (≈ 9.25 µM) | 5 mg/L (≈ 9.25 µM) | > 20 mg/L | > 20 mg/L | > 20 mg/L | 10.4 mg/L (≈ 19.3 µM) | 20 mg/L (≈ 37 µM) | 20 mg/L (≈ 37 µM) | 10 mg/L (≈ 18.5 µM) | > 20 mg/L | > 20 mg/L | MIC [3]: > 20 mg/L

Source: paper PMC6045484 (ACS Omega, 2018)
